From ChEMBL document CHEMBL1146904, “Potent 4-amino-5-azaindole factor VIIa inhibitors” (Bioorg Med Chem Lett, 2006)

Experiments:
Coagulation factor VII = molecular target: T1, Coagulation factor VII (Homo sapiens, UniProt P08709); experiment: Binding affinity to f7a/TF complex
T1 sequence (P08709 whole entry): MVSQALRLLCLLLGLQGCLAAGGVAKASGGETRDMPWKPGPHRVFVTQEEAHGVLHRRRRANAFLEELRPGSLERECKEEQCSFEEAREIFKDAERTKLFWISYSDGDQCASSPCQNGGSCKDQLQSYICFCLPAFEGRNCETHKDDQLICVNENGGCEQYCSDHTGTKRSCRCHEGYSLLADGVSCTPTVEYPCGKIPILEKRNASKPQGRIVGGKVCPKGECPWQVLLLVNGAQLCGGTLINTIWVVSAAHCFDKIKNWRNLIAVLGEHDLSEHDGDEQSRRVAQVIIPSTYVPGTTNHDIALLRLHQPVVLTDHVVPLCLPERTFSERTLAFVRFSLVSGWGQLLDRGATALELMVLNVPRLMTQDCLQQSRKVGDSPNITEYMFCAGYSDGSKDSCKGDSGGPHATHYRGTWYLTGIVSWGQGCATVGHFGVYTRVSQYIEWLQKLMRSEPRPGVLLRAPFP

[1] = Anticoagulant potency in human plasma by aPTT assay; type: functional
Method in brief: (§1)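 Clotting time measured at 37 °C in human plasma on an automated coagulometer, following the manufacturer's instructions. Tissue-factor-dependent clotting was read by PT. Tissue-factor-independent (intrinsic pathway) clotting was read by aPTT.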

[2] = molecular target: Coagulation factor VII/tissue factor (Homo sapiens) (UniProt P08709+P13726); experiment: Anticoagulant potency in human plasma by PT assay; type: functional, cell-free; method in brief: as §1
Coagulation factor X = Coagulation factor X (Homo sapiens, UniProt P00742); experiment: Binding affinity to f10a
Chain of Coagulation factor X (P00742 41-179 limits assumed): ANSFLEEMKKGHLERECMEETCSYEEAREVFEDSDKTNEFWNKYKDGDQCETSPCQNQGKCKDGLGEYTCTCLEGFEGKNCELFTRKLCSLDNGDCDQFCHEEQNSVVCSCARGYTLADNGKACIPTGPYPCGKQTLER
Chain of Coagulation factor X (P00742 235-488 limits assumed): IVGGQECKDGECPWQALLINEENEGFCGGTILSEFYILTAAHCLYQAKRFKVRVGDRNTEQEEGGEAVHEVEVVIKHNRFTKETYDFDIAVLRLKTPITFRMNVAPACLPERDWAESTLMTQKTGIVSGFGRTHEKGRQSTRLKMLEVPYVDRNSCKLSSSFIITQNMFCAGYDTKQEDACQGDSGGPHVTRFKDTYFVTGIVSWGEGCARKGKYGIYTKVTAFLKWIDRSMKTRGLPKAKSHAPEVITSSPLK

Trypsin = Trypsin (Homo sapiens, UniProt P07477+P07478+P35030); experiment: Binding affinity to trypsin; type: protein assay
Prothrombin = Prothrombin (Homo sapiens, UniProt P00734); experiment: Binding affinity to thrombin

SMILES | Ki (Coagulation factor VII) [µM] | 2aPTT [1] [µM] | 2PT [2] [µM] | Ki (Coagulation factor X) [µM] | Ki (Trypsin) [µM] | Ki (Prothrombin) [µM]
CC(C)(C(=O)O)c1cc(-c2cccc(CNC(=O)Nc3c(F)cccc3F)c2)c(O)c(-c2cc3c(N)[nH]ccc-3n2)c1 | 0.0026 | >20 | 2.4 |  |  | 
Nc1[nH]ccc2nc(-c3cc(C(=O)O)cc(-c4cccc(CNC(=O)[C@@H](O)Cc5ccccc5)c4)c3O)cc1-2 | 0.0013 | 3.7 | 4.5 |  |  | 
CC(C)(C(=O)O)c1cc(-c2cccc(CNC(=O)Nc3ccc(C(=O)O)cc3)c2)c(O)c(-c2cc3c(N)[nH]ccc-3n2)c1 | 0.02 | >20 | 5.8 |  |  | 
N=C(N)c1ccc2[nH]c(-c3cccc(-c4cc(CNC(N)=O)ccc4O)c3O)nc2c1 |  |  |  | 2.7 | 3.6 | 90
CC(C)(C(=O)O)c1cc(-c2cccc(CNC(=O)[C@@H](O)Cc3ccccc3)c2)c(O)c(-c2cc3c(N)[nH]ccc-3n2)c1 | 0.015 | 17 | 6.4 |  |  | 
O=C(NCc1cccc(-c2cccc(-c3cc4c[nH]ccc-4n3)c2O)c1)[C@@H](O)Cc1ccccc1 | 0.22 |  |  | 30 | 12 | 100
Nc1[nH]ccc2nc(-c3cccc(-c4cccc(CNC(=O)[C@@H](O)Cc5ccccc5)c4)c3O)cc1-2 | 0.081 | 22 | 12 | 54 | 38 | 99
